Tests used:
Type in all cases: functional, cell-based
[1] = tested on: MDA-MB-231; test: Cytotoxicity against human MDA-MB-231 cells after 96 hrs under normoxic condition by MTT assay
In short: (§1)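 MTT viability assay in HT-29 (high CA IX) and MDA-MB-231 (normal CA IX) cells under normoxic and hypoxic conditions; IC50 values reported.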

[2] = tested on: HT-29; test: Cytotoxicity against human HT-29 cells after 96 hrs under hypoxic condition by MTT assay; in short: as §1
[3] = tested on: HT-29; test: Cytotoxicity against human HT-29 cells after 96 hrs under normoxic condition by MTT assay; in short: as §1
[4] = tested on: MDA-MB-231; test: Cytotoxicity against human MDA-MB-231 cells after 96 hrs under hypoxic condition by MTT assay; in short: as §1
[5] = Homo sapiens, MDA-MB-231, 96 h, read-out: IC50
[6] = Homo sapiens, HT-29, 96 h, read-out: IC50

CC(=O)Nc1nnc(S(N)(=O)=O)s1 [ACETAZOLAMIDE]
IC50 [1, 5]: > 100 µM
IC50 [2, 6]: > 100 µM
IC50 [3, 6]: > 100 µM
IC50 [4, 5]: > 100 µM

Cc1c(Cl)c(=O)oc2cc(-n3cc(CO[C@H]4O[C@@H]5O[C@@]6(C)CC[C@H]7[C@H](C)CC[C@@H]([C@H]4C)[C@@]57OO6)nn3)ccc12
IC50 [1, 5]: 50.5 µM
IC50 [2, 6]: 1.15 µM
IC50 [3, 6]: 4.27 µM
IC50 [4, 5]: 24.7 µM

C[C@H]1[C@@H](OCCc2cn(CCOc3ccc4c(C(F)(F)F)cc(=O)oc4c3)nn2)O[C@@H]2O[C@@]3(C)CC[C@H]4[C@H](C)CC[C@@H]1[C@@]24OO3
IC50 [1, 5]: 17.9 µM
IC50 [2, 6]: 4.01 µM
IC50 [3, 6]: 3.58 µM
IC50 [4, 5]: 14.2 µM

Cc1cc(=O)oc2cc(-n3cc(CCO[C@H]4O[C@@H]5O[C@@]6(C)CC[C@H]7[C@H](C)CC[C@@H]([C@H]4C)[C@@]57OO6)nn3)ccc12
IC50 [1, 5]: 3.78 µM
IC50 [2, 6]: 10.9 µM
IC50 [3, 6]: 8.95 µM
IC50 [4, 5]: 9.96 µM

Cc1c(C)c2ccc(OCCO[C@H]3O[C@@H]4O[C@@]5(C)CC[C@H]6[C@H](C)CC[C@@H]([C@H]3C)[C@@]46OO5)cc2oc1=O
IC50 [1, 5]: 57.2 µM
IC50 [2, 6]: 57.2 µM
IC50 [3, 6]: 12.8 µM
IC50 [4, 5]: 12.8 µM

Cc1c(F)c(=O)oc2cc(-n3cc(CO[C@H]4O[C@@H]5O[C@@]6(C)CC[C@H]7[C@H](C)CC[C@@H]([C@H]4C)[C@@]57OO6)nn3)ccc12
IC50 [1, 5]: 3.47 µM
IC50 [2, 6]: 7.39 µM
IC50 [3, 6]: 3.35 µM
IC50 [4, 5]: 2.6 µM

COc1cccc2c1C(=O)c1c(O)c3c(c(O)c1C2=O)C[C@@](O)(C(=O)CO)C[C@@H]3O[C@H]1C[C@H](N)[C@H](O)[C@H](C)O1 [DOXORUBICIN]
IC50 [1, 5]: 1.07 µM
IC50 [2, 6]: 0.25 µM
IC50 [3, 6]: 0.24 µM
IC50 [4, 5]: 5.98 µM

Cc1c(C)c2ccc(OCCn3cc(CCO[C@H]4O[C@@H]5O[C@@]6(C)CC[C@H]7[C@H](C)CC[C@@H]([C@H]4C)[C@@]57OO6)nn3)cc2oc1=O
IC50 [1, 5]: 56.7 µM
IC50 [2, 6]: 14.6 µM
IC50 [3, 6]: 3.47 µM
IC50 [4, 5]: 52.3 µM

Cc1c(Cl)c(=O)oc2cc(OCCCn3cc(CCO[C@H]4O[C@@H]5O[C@@]6(C)CC[C@H]7[C@H](C)CC[C@@H]([C@H]4C)[C@@]57OO6)nn3)ccc12
IC50 [1, 5]: 31 µM
IC50 [2, 6]: 1.68 µM
IC50 [3, 6]: 1.19 µM
IC50 [4, 5]: 6.07 µM

Cc1cc(=O)oc2cc(-n3cc(CO[C@H]4O[C@@H]5O[C@@]6(C)CC[C@H]7[C@H](C)CC[C@@H]([C@H]4C)[C@@]57OO6)nn3)ccc12
IC50 [1, 5]: 21.5 µM
IC50 [2, 6]: 5.09 µM
IC50 [3, 6]: 10.8 µM
IC50 [4, 5]: 49.8 µM

COC(=O)c1cc2ccc(OCCCn3cc(CCO[C@H]4O[C@@H]5O[C@@]6(C)CC[C@H]7[C@H](C)CC[C@@H]([C@H]4C)[C@@]57OO6)nn3)cc2oc1=O
IC50 ([1]; mda-mb-231): Nd(Insoluble)
IC50 ([2]; ht-29): Nd(Insoluble)
IC50 ([3]; ht-29): Nd(Insoluble)
IC50 ([4]; mda-mb-231): Nd(Insoluble)

C[C@H]1[C@@H](O)O[C@@H]2O[C@@]3(C)CC[C@H]4[C@H](C)CC[C@@H]1[C@@]24OO3 [ARTENIMOL]
IC50 [1, 5]: 47.1 µM
IC50 [2, 6]: 18.5 µM
IC50 [3, 6]: > 100 µM
IC50 [4, 5]: 5.64 µM

Cc1cc(=O)oc2cc(OCCn3cc(CCO[C@H]4O[C@@H]5O[C@@]6(C)CC[C@H]7[C@H](C)CC[C@@H]([C@H]4C)[C@@]57OO6)nn3)ccc12
IC50 [1, 5]: 17 µM
IC50 [2, 6]: 10.7 µM
IC50 [3, 6]: 5.72 µM
IC50 [4, 5]: 18.2 µM

Cc1c(C)c2ccc(-n3cc(CCO[C@H]4O[C@@H]5O[C@@]6(C)CC[C@H]7[C@H](C)CC[C@@H]([C@H]4C)[C@@]57OO6)nn3)cc2oc1=O
IC50 [1, 5]: 3.75 µM
IC50 [2, 6]: 0.08 µM
IC50 [3, 6]: 4.71 µM
IC50 [4, 5]: 3.58 µM

C[C@H]1[C@@H](OCCOc2ccc3c(C(F)(F)F)cc(=O)oc3c2)O[C@@H]2O[C@@]3(C)CC[C@H]4[C@H](C)CC[C@@H]1[C@@]24OO3
IC50 [1, 5]: 15.2 µM
IC50 [2, 6]: 5.59 µM
IC50 [3, 6]: 54.8 µM
IC50 [4, 5]: 6.14 µM

C[C@H]1[C@@H](OCCc2cn(CCCOc3ccc4c(C(F)(F)F)cc(=O)oc4c3)nn2)O[C@@H]2O[C@@]3(C)CC[C@H]4[C@H](C)CC[C@@H]1[C@@]24OO3
IC50 [1, 5]: 32.5 µM
IC50 [2, 6]: 4.29 µM
IC50 [3, 6]: 5.88 µM
IC50 [4, 5]: 6.58 µM

Cc1c(C)c2ccc(-n3cc(CO[C@H]4O[C@@H]5O[C@@]6(C)CC[C@H]7[C@H](C)CC[C@@H]([C@H]4C)[C@@]57OO6)nn3)cc2oc1=O
IC50 [1, 5]: 23.4 µM
IC50 [2, 6]: 0.02 µM
IC50 [3, 6]: 2.67 µM
IC50 [4, 5]: 4.85 µM

Cc1c(C)c2ccc(OCCCn3cc(CCO[C@H]4O[C@@H]5O[C@@]6(C)CC[C@H]7[C@H](C)CC[C@@H]([C@H]4C)[C@@]57OO6)nn3)cc2oc1=O
IC50 [1, 5]: > 100 µM
IC50 [2, 6]: 0.11 µM
IC50 [3, 6]: 5 µM
IC50 [4, 5]: 33.2 µM

CCOC(=O)c1cc2ccc(O[C@H]3O[C@@H]4O[C@@]5(C)CC[C@H]6[C@H](C)CC[C@@H]([C@H]3C)[C@@]46OO5)cc2oc1=O
IC50 [1, 5]: 21.9 µM
IC50 [2, 6]: 7.17 µM
IC50 [3, 6]: 3.45 µM
IC50 [4, 5]: 2.85 µM

Cc1c(F)c(=O)oc2cc(-n3cc(CCO[C@H]4O[C@@H]5O[C@@]6(C)CC[C@H]7[C@H](C)CC[C@@H]([C@H]4C)[C@@]57OO6)nn3)ccc12
IC50 [1, 5]: 3.84 µM
IC50 [2, 6]: 5.66 µM
IC50 [3, 6]: 9.89 µM
IC50 [4, 5]: 3.36 µM

Cc1c(Cl)c(=O)oc2cc(O[C@H]3O[C@@H]4O[C@@]5(C)CC[C@H]6[C@H](C)CC[C@@H]([C@H]3C)[C@@]46OO5)ccc12
IC50 [1, 5]: 50.5 µM
IC50 [2, 6]: 0.41 µM
IC50 [3, 6]: 1.28 µM
IC50 [4, 5]: 1.4 µM

Cc1cc(=O)oc2cc(OCCCO[C@H]3O[C@@H]4O[C@@]5(C)CC[C@H]6[C@H](C)CC[C@@H]([C@H]3C)[C@@]46OO5)ccc12
IC50 [1, 5]: 30 µM
IC50 [2, 6]: 8.71 µM
IC50 [3, 6]: 13.8 µM
IC50 [4, 5]: 22.9 µM

C[C@H]1[C@@H](OCCc2cn(-c3ccc4c(C(F)(F)F)cc(=O)oc4c3)nn2)O[C@@H]2O[C@@]3(C)CC[C@H]4[C@H](C)CC[C@@H]1[C@@]24OO3
IC50 [1, 5]: 1.85 µM
IC50 [2, 6]: 10.3 µM
IC50 [3, 6]: 6.07 µM
IC50 [4, 5]: 95.7 µM

Cc1c(Cl)c(=O)oc2cc(OCCCO[C@H]3O[C@@H]4O[C@@]5(C)CC[C@H]6[C@H](C)CC[C@@H]([C@H]3C)[C@@]46OO5)ccc12
IC50 [1, 5]: 0.6 µM
IC50 [2, 6]: 8.05 µM
IC50 [3, 6]: 2.55 µM
IC50 [4, 5]: 2.38 µM

Cc1cc(=O)oc2cc(OCCO[C@H]3O[C@@H]4O[C@@]5(C)CC[C@H]6[C@H](C)CC[C@@H]([C@H]3C)[C@@]46OO5)ccc12
IC50 [1, 5]: 4.29 µM
IC50 [2, 6]: 3.69 µM
IC50 [3, 6]: 2.35 µM
IC50 [4, 5]: 0.1 µM

Cc1c(Cl)c(=O)oc2cc(OCCn3cc(CCO[C@H]4O[C@@H]5O[C@@]6(C)CC[C@H]7[C@H](C)CC[C@@H]([C@H]4C)[C@@]57OO6)nn3)ccc12
IC50 [1, 5]: 7.53 µM
IC50 [2, 6]: 2.37 µM
IC50 [3, 6]: 5.28 µM
IC50 [4, 5]: 7.24 µM

C[C@H]1[C@@H](OCCCOc2ccc3c(C(F)(F)F)cc(=O)oc3c2)O[C@@H]2O[C@@]3(C)CC[C@H]4[C@H](C)CC[C@@H]1[C@@]24OO3
IC50 [1, 5]: 13.6 µM
IC50 [2, 6]: 1.19 µM
IC50 [3, 6]: 4.57 µM
IC50 [4, 5]: 8.86 µM

Cc1cc(=O)oc2cc(OCCCn3cc(CCO[C@H]4O[C@@H]5O[C@@]6(C)CC[C@H]7[C@H](C)CC[C@@H]([C@H]4C)[C@@]57OO6)nn3)ccc12
IC50 [1, 5]: 72.2 µM
IC50 [2, 6]: 0.11 µM
IC50 [3, 6]: 6.87 µM
IC50 [4, 5]: 14.4 µM

Cc1c(Cl)c(=O)oc2cc(-n3cc(CCO[C@H]4O[C@@H]5O[C@@]6(C)CC[C@H]7[C@H](C)CC[C@@H]([C@H]4C)[C@@]57OO6)nn3)ccc12
IC50 [1, 5]: 5.19 µM
IC50 [2, 6]: 0.01 µM
IC50 [3, 6]: 1.5 µM
IC50 [4, 5]: 1.03 µM

Cc1c(Cl)c(=O)oc2cc(OCCO[C@H]3O[C@@H]4O[C@@]5(C)CC[C@H]6[C@H](C)CC[C@@H]([C@H]3C)[C@@]46OO5)ccc12
IC50 [1, 5]: 18 µM
IC50 [2, 6]: 7.02 µM
IC50 [3, 6]: 23.9 µM
IC50 [4, 5]: 5.36 µM

COC(=O)c1cc2ccc(OCCn3cc(CCO[C@H]4O[C@@H]5O[C@@]6(C)CC[C@H]7[C@H](C)CC[C@@H]([C@H]4C)[C@@]57OO6)nn3)cc2oc1=O
IC50 [1, 5]: 61 µM
IC50 [2, 6]: 75.7 µM
IC50 [3, 6]: 67.2 µM
IC50 [4, 5]: 58.4 µM

Cc1c(C)c2ccc(O[C@H]3O[C@@H]4O[C@@]5(C)CC[C@H]6[C@H](C)CC[C@@H]([C@H]3C)[C@@]46OO5)cc2oc1=O
IC50 [1, 5]: 78.8 µM
IC50 [2, 6]: 30.3 µM
IC50 [3, 6]: 11.8 µM
IC50 [4, 5]: 6.44 µM

Cc1c(C)c2ccc(OCCCO[C@H]3O[C@@H]4O[C@@]5(C)CC[C@H]6[C@H](C)CC[C@@H]([C@H]3C)[C@@]46OO5)cc2oc1=O
IC50 [1, 5]: 17.1 µM
IC50 [2, 6]: 3.54 µM
IC50 [3, 6]: 8.71 µM
IC50 [4, 5]: 7.92 µM

C[C@H]1[C@@H](Oc2ccc3c(C(F)(F)F)cc(=O)oc3c2)O[C@@H]2O[C@@]3(C)CC[C@H]4[C@H](C)CC[C@@H]1[C@@]24OO3
IC50 [1, 5]: 56.8 µM
IC50 [2, 6]: 22.3 µM
IC50 [3, 6]: 11.1 µM
IC50 [4, 5]: 3.25 µM

C[C@H]1[C@@H](OCc2cn(-c3ccc4c(C(F)(F)F)cc(=O)oc4c3)nn2)O[C@@H]2O[C@@]3(C)CC[C@H]4[C@H](C)CC[C@@H]1[C@@]24OO3
IC50 [1, 5]: > 100 µM
IC50 [2, 6]: 5.33 µM
IC50 [3, 6]: 5.22 µM
IC50 [4, 5]: 49.6 µM

From ChEMBL document CHEMBL4152206, “Design, synthesis, cytotoxicity and mechanism of novel dihydroartemisinin-coumarin hybrids as potential anti-cancer agents” (Eur J Med Chem, 2018)
